The source made the active and inactive calls. The rule behind the calls is not given here.
Experiments:
[1] = tested on: Radical scavenging activity; assay: Antioxidant activity assessed as DPPH radical scavenging activity at 0.05 mM after 20 mins; assay type: functional
Outline: (§1)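 DPPH (0.05 mM in absolute ethanol) mixed with an equal volume of compound in DMSO (final 0.05 mM). Shaken vigorously, left 20 or 60 min, absorbance read at 517 nm. Percent activity calculated; three replicates averaged.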

[2] = tested on: Radical scavenging activity; assay: Antioxidant activity assessed as DPPH radical scavenging activity at 0.05 mM after 60 mins; assay type: functional; outline: as §1
[3] = Antioxidant activity assessed as protection against […]-induced linoleic acid lipid peroxidation 0.01 mM; assay type: functional
Outline: (§2)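 Linoleic acid sodium salt (16 mM solution) in 0.05 M phosphate buffer, pH 7.4, prethermostated at 37 °C. Oxidation started at 37 °C under air with 40 mM AAPH solution, with compound aliquots in DMSO present. Blanks carry the same DMSO level. Conjugated diene hydroperoxide formation followed by absorbance increase at 234 nm. At least triplicate, averaged.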

[4] = Antioxidant activity assessed as protection against […]-induced linoleic acid lipid peroxidation 0.1 mM; assay type: functional; outline: as §2
Glycine max [5] = assay: Inhibition of soybean LOX at 0.01 mM
Outline: (§3)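 Soybean lipoxygenase solution (1/9×10^-4 w/v in saline) incubated at RT with sodium linoleate and compound in DMSO. Conversion to 13-hydroperoxylinoleic acid recorded at 234 nm against a standard inhibitor. At least triplicate, averaged.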

Glycine max [6] = assay: Inhibition of soybean LOX at 0.1 mM; outline: as §3
[7] = Cytotoxicity against human lung fibroblast assessed as cell viability at 0.17 mM after 24 hrs by MTT assay; assay type: cell-based; conditions: human lung fibroblasts, read-out: Activity
Outline: (§4)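 Human lung fibroblasts, passage 19, grown in DMEM with 10% FBS, penicillin and streptomycin at 37 °C, 5% CO2. Seeded at 3×10^4 cells/mL and allowed to adhere 24 h. Exposed 24 h to compounds in DMSO (≤1% final), 1–50 µg/mL. After washing, MTT (5 mg/mL in PBS) added for 4–6 h at 37 °C. Formazan dissolved in isopropanol, read at 570 nm. At least three measurements.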

[8] = Cytotoxicity against human lung fibroblast assessed as cell viability at 0.02 mM after 24 hrs by MTT assay; assay type: cell-based; conditions: 20 µM; outline: as §4
[9] = Cytotoxicity against human lung fibroblast assessed as cell viability at 50 ug/ml after 24 hrs by MTT assay; assay type: cell-based; conditions: human lung fibroblasts, read-out: Activity; outline: as §4
[10] = Cytotoxicity against human lung fibroblast assessed as cell viability at 0.03 to 0.037 mM after 24 hrs by MTT assay; assay type: cell-based; conditions: human lung fibroblasts, in the assay text read “0.003 to 0.037 mM” for “0.03 to 0.037 mM”, read-out: Activity; outline: as §4
[11] = Cytotoxicity against human lung fibroblast assessed as cell viability at 0.04 mM after 24 hrs by MTT assay; assay type: cell-based; conditions: 40 µM; outline: as §4
[12] = Cytotoxicity against human lung fibroblast assessed as cell viability at 0.16 mM after 24 hrs by MTT assay; assay type: cell-based; conditions: human lung fibroblasts, read-out: Activity; outline: as §4

inhibition (Glycine max [5])	inhibition (Glycine max [6])	SMILES	inhibition [1]	inhibition [2]	inhibition [3]	inhibition [4]	viability at 24 h, 170 µM [7]	Activity [8]	viability at 24 h, 50 ug/ml [9]	viability at 24 h, up to 37 µM [10]	Activity [11]	viability at 24 h, 160 µM [12]
inactive	19%	Cc1cccc(C2=Nc3nc4ccccc4n3C(C)(c3cccc(C)c3)C2=O)c1 (stereo not drawn)	4%	5%	35%	84%	–	–	–	–	–	–
49%	100%	CC1(c2ccccc2)C(=O)C(c2ccccc2)=Nc2nc3ccccc3n21 (stereo not drawn)	2%	1%	11%	100%	–	–	–	–	–	–
inactive	inactive	CC1(c2ccc(Cl)cc2)C(=O)C(c2ccc(Cl)cc2)=Nc2nc3ccccc3n21 (stereo not drawn)	2%	2%	33%	97%	–	Non-toxic	37%	–	–	–
inactive	inactive	C/C(=N\c1nc2ccccc2[nH]1)c1cccc(Br)c1	inactive	6%	65%	97%	–	–	–	–	–	–
inactive	inactive	COc1cccc(C2=Nc3nc4ccccc4n3C(C)(c3cccc(OC)c3)C2=O)c1 (stereo not drawn)	3%	2%	3%	100%	–	–	63%	–	Non-toxic	–
51%	61%	CC1(c2ccc(Br)cc2)C(=O)C(c2ccc(Br)cc2)=Nc2nc3ccccc3n21 (stereo not drawn)	3%	2%	9%	78%	–	–	–	–	–	–
inactive	40%	Cc1ccc(C2=Nc3nc4ccccc4n3C(C)(c3ccc(C)cc3)C2=O)cc1 (stereo not drawn)	inactive	inactive	8%	80%	–	–	–	–	–	–
inactive	12%	CC1(c2cccc(Br)c2)C(=O)C(c2cccc(Br)c2)=Nc2nc3ccccc3n21 (stereo not drawn)	inactive	3%	51%	–	–	–	–	–	–	–

The remaining lines, values behind:

SMILES	inhibition (Glycine max [5])	inhibition (Glycine max [6])	inhibition [1]	inhibition [2]	inhibition [3]	inhibition [4]	viability at 24 h, 170 µM [7]	Activity [8]	viability at 24 h, 50 ug/ml [9]	viability at 24 h, up to 37 µM [10]	Activity [11]	viability at 24 h, 160 µM [12]
C/C(=N\c1nc2ccccc2[nH]1)c1ccc2ccccc2c1	18%	98%	5%	7%	26%	97%	62.5%	–	–	–	–	–
C/C(=N\c1nc2ccccc2[nH]1)c1ccc(C)cc1	inactive	inactive	inactive	8%	47%	84%	–	–	–	–	–	–
Cc1cc(C(C)(C)C)c(O)c(C(C)(C)C)c1	–	–	31%	60%	–	–	–	–	–	–	–	–
CC(Cc1ccc(O)c(O)c1)C(C)Cc1ccc(O)c(O)c1 (stereo not drawn)	40%	84%	81%	83%	–	–	–	–	–	–	–	–
C/C(=N\c1nc2ccccc2[nH]1)c1ccccc1	inactive	inactive	0.3%	5%	18%	67%	–	–	–	–	–	–
COc1ccc(/C(C)=N/c2nc3ccccc3[nH]2)cc1	22%	65%	4%	3%	12%	68%	–	–	–	56%	–	–
C/C(=N\c1nc2ccccc2[nH]1)c1cccc(C)c1	inactive	8%	inactive	inactive	63%	77%	–	–	–	–	–	–
C/C(=N\c1nc2ccccc2[nH]1)c1ccc(Cl)cc1	62%	85%	3%	4%	–	26%	–	–	–	–	–	–
COc1cccc(/C(C)=N/c2nc3ccccc3[nH]2)c1	inactive	42%	inactive	inactive	69%	100%	–	–	–	–	–	–
Cc1c(C)c2c(c(C)c1O)CCC(C)(C(=O)O)O2 (stereo not drawn)	–	–	–	–	–	63%	–	–	–	–	–	–
C/C(=N\c1nc2ccccc2[nH]1)c1ccc(Br)cc1	inactive	18%	inactive	4%	22%	50%	–	–	–	–	–	73.6%

From ChEMBL document CHEMBL1649409, “One-pot microwave assisted synthesis under green chemistry conditions, antioxidant screening, and cytotoxicity assessments of benzimidazole Schiff bases and pyrimido[1,2-a]benzimidazol-3(4H)-ones” (Eur J Med Chem, 2011)
